The text below walks through data of ChEMBL document CHEMBL3259739, “Synthesis and structure-activity relationship of trisubstituted thiazoles as Cdc7 kinase inhibitors” (Eur J Med Chem, 2014).

The nature of data set [1]: Intrinsic clearance in human liver microsomes at 1 uM after 30 mins by reverse phase HPLC analysis in presence of NADPH. The data set is classed as ADME. The note with it: read-out: CLH. The gist of the method: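 Reactions were stopped with MeCN after 0 or 30 min. Samples were analysed by reverse-phase HPLC–tandem MS to give intrinsic clearance (µl/min/mg).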
The target in data set [2] is T1, Mitogen-activated protein kinase kinase kinase 19 (Homo sapiens) (UniProt Q56UN5).
T1 sequence (whole entry): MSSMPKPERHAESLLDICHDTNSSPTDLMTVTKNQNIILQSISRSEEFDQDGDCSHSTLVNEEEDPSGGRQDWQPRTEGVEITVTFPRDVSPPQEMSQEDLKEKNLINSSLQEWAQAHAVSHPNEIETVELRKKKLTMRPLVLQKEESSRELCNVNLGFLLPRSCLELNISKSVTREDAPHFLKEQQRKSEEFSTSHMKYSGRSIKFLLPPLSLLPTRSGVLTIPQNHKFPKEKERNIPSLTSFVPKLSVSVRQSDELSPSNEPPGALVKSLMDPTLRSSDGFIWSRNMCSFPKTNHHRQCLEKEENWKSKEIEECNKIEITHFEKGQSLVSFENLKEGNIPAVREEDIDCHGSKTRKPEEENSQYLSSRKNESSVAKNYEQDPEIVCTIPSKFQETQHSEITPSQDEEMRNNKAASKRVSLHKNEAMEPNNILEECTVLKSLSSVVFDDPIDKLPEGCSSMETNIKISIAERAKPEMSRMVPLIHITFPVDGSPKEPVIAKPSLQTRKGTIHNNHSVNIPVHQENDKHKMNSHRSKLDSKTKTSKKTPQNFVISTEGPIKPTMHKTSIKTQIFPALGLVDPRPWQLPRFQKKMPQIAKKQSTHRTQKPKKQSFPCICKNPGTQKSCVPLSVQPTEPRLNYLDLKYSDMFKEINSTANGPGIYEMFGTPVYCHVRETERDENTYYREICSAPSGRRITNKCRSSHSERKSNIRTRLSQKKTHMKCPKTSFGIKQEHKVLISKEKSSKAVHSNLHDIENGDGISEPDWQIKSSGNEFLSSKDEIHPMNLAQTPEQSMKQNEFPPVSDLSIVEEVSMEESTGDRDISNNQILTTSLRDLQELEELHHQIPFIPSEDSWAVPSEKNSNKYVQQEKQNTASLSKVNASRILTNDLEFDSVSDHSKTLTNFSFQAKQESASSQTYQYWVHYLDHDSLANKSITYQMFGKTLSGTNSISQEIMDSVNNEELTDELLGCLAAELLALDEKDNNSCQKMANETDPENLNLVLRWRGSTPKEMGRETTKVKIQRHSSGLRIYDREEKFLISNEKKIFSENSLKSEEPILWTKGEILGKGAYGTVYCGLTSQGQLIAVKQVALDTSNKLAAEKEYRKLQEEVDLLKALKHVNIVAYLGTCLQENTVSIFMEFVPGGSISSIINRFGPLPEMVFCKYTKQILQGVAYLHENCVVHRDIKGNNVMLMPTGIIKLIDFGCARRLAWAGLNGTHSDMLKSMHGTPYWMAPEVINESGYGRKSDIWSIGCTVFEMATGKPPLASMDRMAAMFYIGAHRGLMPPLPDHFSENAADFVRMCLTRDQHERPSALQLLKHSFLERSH
The data set is described as follows: Inhibition of YSK4 (unknown origin) at 1 uM relative to control. The following applies: values are per cent of control. The gist of the method: (§1)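 KinomeSCAN competitive binding panel of 100 kinases; compounds tested at 1 µM in duplicate; read-out is percent […] control.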

Data set [3] has as its target Proto-oncogene tyrosine-protein kinase Src (Homo sapiens) (UniProt P12931). Briefly: Inhibition of SRC (unknown origin) at 1 uM relative to control. The following applies: values are per cent of control. In a few lines: as §1
For data set [4], the target named is T2, TGF-beta receptor type-1 (Homo sapiens) (UniProt P36897).
T2 sequence (whole entry): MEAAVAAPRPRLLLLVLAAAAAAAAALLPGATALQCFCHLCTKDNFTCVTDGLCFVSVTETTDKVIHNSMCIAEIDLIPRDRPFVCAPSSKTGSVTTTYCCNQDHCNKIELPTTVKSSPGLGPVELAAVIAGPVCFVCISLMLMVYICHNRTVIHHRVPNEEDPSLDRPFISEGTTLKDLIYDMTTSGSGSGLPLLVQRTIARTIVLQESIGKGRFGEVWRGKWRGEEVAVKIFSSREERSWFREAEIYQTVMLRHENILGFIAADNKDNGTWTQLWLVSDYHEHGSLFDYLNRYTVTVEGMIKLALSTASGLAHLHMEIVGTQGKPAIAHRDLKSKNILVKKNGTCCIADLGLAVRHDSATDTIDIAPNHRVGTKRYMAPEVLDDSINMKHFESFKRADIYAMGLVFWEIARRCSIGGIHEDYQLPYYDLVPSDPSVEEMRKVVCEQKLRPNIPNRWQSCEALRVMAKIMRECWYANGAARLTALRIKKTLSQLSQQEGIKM
Briefly: Inhibition of TGFBR1 (unknown origin) at 1 uM relative to control. The note with it: values are per cent of control. The gist of the method:
as §1

Data set [5] deals with Ribosomal protein S6 kinase alpha-5 (Homo sapiens) (UniProt O75582). The data set is described as follows: Inhibition of RPS6KA5 (unknown origin) at 1 uM relative to control. The note with it: values are per cent of control.
Ribosomal protein S6 kinase alpha-5 (Homo sapiens), sequence (O75582 whole entry, looked up): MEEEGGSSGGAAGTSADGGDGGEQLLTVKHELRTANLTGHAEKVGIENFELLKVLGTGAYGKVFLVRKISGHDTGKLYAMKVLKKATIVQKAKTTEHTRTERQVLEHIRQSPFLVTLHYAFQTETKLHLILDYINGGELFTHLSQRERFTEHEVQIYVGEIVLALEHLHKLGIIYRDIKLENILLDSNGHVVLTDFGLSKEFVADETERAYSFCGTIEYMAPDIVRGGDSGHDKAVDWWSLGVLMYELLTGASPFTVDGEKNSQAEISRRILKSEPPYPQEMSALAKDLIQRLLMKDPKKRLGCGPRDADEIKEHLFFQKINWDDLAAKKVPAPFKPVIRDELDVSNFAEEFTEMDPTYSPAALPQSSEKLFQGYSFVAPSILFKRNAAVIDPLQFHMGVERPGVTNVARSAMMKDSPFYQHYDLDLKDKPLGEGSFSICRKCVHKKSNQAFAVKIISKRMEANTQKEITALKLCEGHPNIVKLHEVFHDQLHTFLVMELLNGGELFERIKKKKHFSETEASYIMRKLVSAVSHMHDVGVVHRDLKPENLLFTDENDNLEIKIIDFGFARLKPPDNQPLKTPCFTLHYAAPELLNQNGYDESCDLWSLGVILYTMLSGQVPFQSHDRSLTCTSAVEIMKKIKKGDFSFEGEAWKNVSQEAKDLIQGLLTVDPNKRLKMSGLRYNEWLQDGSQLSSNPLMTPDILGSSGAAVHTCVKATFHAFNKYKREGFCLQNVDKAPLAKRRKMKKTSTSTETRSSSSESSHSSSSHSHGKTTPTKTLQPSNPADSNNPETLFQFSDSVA
The target in data set [6] is RAC-alpha serine/threonine-protein kinase (Homo sapiens) (UniProt P31749). Briefly: Inhibition of AKT1 (unknown origin) at 1 uM relative to control; values are per cent of control.
RAC-alpha serine/threonine-protein kinase (Homo sapiens), sequence (P31749 whole entry): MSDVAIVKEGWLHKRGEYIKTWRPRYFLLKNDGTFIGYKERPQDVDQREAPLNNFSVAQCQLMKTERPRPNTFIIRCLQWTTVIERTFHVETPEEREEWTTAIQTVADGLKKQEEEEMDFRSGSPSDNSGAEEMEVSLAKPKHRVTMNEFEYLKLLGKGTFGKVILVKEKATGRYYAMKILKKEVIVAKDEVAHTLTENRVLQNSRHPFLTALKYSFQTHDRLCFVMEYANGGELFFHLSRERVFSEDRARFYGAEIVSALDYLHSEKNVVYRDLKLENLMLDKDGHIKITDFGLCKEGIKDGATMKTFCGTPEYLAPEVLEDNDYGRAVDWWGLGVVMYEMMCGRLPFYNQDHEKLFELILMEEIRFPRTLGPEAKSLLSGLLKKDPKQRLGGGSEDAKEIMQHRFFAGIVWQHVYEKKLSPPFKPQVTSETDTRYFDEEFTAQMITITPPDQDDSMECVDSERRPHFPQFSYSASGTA
Data set [7] has as its target Dual specificity protein kinase CLK2 (Homo sapiens) (UniProt P49760). The data set is described as follows: Inhibition of CLK2 (unknown origin) at 1 uM relative to control; values are per cent of control.
Data set [8] has as its target Insulin receptor (Homo sapiens) (UniProt P06213). The data set is described as follows: Inhibition of INSR (unknown origin) at 1 uM relative to control; values are per cent of control.
Data set [9] has as its target Ephrin type-A receptor 2 (Homo sapiens) (UniProt P29317). The data set is described as follows: Inhibition of EPHA2 (unknown origin) at 1 uM relative to control; values are per cent of control.
Data set [10] addresses MAP kinase-interacting serine/threonine-protein kinase 1 (Homo sapiens) (UniProt Q9BUB5). Briefly: Inhibition of MKNK1 (unknown origin) at 1 uM relative to control; values are per cent of control.
Data set [11] deals with Casein kinase II subunit alpha (Homo sapiens) (UniProt P68400). Briefly: Inhibition of CSNK2A1 (unknown origin) at 1 uM relative to control; values are per cent of control.
Casein kinase II subunit alpha (Homo sapiens), sequence (P68400 whole entry, looked up): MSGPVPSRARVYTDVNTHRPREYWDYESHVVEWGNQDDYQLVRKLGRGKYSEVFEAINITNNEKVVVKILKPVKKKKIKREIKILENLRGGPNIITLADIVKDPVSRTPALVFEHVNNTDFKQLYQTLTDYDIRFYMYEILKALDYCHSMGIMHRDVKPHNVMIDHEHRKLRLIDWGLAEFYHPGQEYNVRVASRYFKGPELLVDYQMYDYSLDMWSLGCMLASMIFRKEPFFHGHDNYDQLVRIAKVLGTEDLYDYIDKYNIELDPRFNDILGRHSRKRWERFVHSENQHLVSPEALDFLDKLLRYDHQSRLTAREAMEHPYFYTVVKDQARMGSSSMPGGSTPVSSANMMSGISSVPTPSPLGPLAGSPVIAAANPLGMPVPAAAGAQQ
Data set [12] deals with Cyclin-dependent kinase 4/cyclin D1 (Homo sapiens) (UniProt P11802+P24385). The data set is described as follows: Inhibition of CDK4-cyclinD1 (unknown origin) at 1 uM relative to control; values are per cent of control.
Data set [13] deals with Tyrosine-protein kinase ABL1 (Homo sapiens) (UniProt P00519). The data set is described as follows: Inhibition of phosphorylated ABL1 (unknown origin) at 1 uM relative to control; values are per cent of control.
Tyrosine-protein kinase ABL1 (Homo sapiens), sequence (P00519 whole entry): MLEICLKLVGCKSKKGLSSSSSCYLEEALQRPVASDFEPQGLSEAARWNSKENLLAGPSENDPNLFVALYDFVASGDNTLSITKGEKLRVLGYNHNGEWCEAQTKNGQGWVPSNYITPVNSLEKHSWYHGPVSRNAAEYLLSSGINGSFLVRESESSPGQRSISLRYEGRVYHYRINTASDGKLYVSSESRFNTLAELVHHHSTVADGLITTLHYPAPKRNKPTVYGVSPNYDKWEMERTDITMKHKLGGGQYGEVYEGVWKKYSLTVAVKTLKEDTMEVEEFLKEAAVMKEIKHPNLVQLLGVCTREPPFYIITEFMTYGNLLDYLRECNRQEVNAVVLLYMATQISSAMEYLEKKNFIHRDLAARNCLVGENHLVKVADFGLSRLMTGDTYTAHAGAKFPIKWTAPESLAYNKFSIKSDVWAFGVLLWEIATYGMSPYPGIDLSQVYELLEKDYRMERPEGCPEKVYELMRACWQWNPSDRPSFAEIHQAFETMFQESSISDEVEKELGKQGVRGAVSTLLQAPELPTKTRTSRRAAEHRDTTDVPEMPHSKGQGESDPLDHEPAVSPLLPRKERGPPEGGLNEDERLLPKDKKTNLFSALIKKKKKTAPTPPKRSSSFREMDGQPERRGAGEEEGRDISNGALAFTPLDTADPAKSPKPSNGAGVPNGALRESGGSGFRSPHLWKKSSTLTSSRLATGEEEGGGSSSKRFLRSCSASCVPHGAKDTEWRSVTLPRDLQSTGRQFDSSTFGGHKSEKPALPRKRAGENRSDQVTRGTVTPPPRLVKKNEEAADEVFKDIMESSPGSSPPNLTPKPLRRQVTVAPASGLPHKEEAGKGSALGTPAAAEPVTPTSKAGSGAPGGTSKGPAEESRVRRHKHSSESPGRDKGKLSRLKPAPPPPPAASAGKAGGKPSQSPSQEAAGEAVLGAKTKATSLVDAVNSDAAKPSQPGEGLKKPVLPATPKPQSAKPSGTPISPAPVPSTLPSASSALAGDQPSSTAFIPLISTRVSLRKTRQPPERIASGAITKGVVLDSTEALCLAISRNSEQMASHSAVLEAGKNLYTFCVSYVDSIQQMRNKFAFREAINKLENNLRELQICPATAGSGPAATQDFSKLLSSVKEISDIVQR

Proto-oncogene tyrosine-protein kinase Src (Homo sapiens), sequence (P12931 2-536 limits assumed): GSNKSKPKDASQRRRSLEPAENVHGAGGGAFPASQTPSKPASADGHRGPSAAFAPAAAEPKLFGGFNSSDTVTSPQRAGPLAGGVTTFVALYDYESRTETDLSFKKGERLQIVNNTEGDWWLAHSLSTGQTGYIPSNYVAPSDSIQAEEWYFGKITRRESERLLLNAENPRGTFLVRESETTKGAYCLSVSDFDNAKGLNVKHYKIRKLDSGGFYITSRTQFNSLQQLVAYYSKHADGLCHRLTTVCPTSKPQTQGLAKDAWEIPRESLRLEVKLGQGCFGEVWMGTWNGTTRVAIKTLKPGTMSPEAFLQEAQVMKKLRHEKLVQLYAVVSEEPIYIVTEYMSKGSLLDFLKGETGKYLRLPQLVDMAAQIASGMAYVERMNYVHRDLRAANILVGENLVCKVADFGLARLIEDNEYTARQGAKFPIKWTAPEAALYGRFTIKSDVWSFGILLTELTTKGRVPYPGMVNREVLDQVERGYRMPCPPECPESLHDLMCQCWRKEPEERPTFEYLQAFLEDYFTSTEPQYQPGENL
Dual specificity protein kinase CLK2 (Homo sapiens), sequence (P49760 whole entry, looked up): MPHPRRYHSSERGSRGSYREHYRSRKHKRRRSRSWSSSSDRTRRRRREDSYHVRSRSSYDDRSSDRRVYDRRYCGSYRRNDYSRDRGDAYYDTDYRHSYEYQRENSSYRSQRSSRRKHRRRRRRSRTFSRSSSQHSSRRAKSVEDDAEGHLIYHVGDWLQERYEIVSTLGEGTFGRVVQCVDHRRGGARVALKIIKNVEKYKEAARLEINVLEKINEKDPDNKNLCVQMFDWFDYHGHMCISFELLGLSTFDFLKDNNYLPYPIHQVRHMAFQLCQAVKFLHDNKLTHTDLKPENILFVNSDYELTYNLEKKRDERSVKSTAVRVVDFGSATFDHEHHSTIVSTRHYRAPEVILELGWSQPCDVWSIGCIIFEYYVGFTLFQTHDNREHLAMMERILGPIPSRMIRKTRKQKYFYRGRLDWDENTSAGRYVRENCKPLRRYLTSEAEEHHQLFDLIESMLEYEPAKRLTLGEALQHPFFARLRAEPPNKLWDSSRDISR
Ephrin type-A receptor 2 (Homo sapiens), sequence (P29317 whole entry): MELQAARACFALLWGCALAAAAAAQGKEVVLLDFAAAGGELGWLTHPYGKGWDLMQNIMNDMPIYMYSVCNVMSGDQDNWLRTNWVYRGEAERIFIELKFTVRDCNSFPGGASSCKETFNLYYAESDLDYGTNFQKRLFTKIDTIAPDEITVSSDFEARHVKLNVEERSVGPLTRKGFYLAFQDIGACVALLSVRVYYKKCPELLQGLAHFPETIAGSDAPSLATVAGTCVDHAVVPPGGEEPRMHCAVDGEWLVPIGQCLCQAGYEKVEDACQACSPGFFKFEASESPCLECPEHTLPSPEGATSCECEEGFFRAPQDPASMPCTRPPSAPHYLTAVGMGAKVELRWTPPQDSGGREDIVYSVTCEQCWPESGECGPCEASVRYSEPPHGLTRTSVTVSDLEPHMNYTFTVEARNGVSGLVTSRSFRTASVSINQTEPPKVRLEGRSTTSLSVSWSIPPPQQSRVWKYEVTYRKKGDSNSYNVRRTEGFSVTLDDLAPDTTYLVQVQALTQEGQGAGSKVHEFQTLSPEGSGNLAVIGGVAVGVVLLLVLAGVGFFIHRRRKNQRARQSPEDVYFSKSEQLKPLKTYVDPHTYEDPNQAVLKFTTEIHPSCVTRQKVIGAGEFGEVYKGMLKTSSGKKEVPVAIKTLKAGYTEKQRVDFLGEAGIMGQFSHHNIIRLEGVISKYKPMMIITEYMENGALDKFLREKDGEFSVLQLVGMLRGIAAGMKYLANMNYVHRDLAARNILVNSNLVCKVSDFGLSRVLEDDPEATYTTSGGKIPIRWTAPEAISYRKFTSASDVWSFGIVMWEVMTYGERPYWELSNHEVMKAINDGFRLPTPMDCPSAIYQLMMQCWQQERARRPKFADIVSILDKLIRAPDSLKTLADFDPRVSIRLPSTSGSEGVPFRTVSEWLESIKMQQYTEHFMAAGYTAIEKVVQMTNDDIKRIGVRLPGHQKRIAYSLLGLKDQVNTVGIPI

Take `CCOC(=O)c1sc(-c2ccncc2)nc1O`: in data set [1], the microsomal CLint at 1 µM worked out at 17 µL/min/mg. For the same compound, the residual binding, % of control was 97% in data set [2], 81% in data set [3], 100% in data set [4] and 100% in data set [5]. Also, the residual activity in data set [6] was found to be 75%; in data set [7], 86%; in [8], 92%; in data set [9] it was 78%; in data set [10], 100%; in data set [11], 50%. Also, the residual activity in data set [12] and in data set [13] was 100% each time.

Turning to `NC(=O)c1sc(-c2ccnc(N)n2)nc1-c1ccc(Cl)cc1Cl`, the microsomal CLint at 1 µM in data set [1] is 19 µL/min/mg. In addition, the residual binding, % of control was 41% in data set [2], 100% in [3], 91% in [4] and 100% in data set [5]. Besides, the residual activity in [6] was 80%; in [7], 7.9%; in data set [8], 78%; in data set [9], 88%; in data set [10], 84%; in [11] it was 66%. Further, the residual activity in data set [12] and in data set [13] was 100% each time.

`COc1ccc(-c2nc(-c3ccnc(N)n3)sc2C(N)=O)c(Cl)c1`: the microsomal CLint at 1 µM in [1] worked out at 43 µL/min/mg. The residual binding, % of control worked out at 34% in data set [2], 100% in data set [3], 72% in [4] and 100% in [5]. Moreover, the residual activity was found to be 66% in [6]; 10% in [7]; 82% in [8]; 80% in data set [9]; 55% in data set [10]; 95% in data set [11]. Moreover, the residual activity in [12] was found to be 98%; in data set [13], 90%.
